# Data taken from ChEMBL document CHEMBL1926591, “Synthesis of quinolinomorphinan-4-ol derivatives as δ opioid receptor agonists” (Bioorg Med Chem, 2012).
# How the values were obtained:
# Mu-type opioid receptor [1] = biological target: Mu-type opioid receptor (Mus musculus, UniProt P42866); assay: Displacement of [3H]DAMGO from mu opioid receptor in mouse whole brain membranes without cerebellum; assay type: cell membranes, Membrane
# [2] = biological target: Delta-type opioid receptor (Mus musculus, UniProt P32300); assay: Displacement of [3H]DPDPE from delta opioid receptor in mouse whole brain membranes without cerebellum; assay type: cell membranes, Membrane
# [3] = biological target: T1, Kappa-type opioid receptor (Cavia porcellus, UniProt P41144); assay: Displacement of [3H]U-69,593 from kappa opioid receptor in guinea pig cerebellum membranes; assay type: cell membranes, Membrane
# Rattus norvegicus = species on record: Rattus norvegicus; assay: Selectivity ratio of Ki for mu opioid receptor in rat cerebrum membranes to Ki for delta opioid receptor in rat cerebrum membranes; assay type: cell membranes; settings: Membrane
# Summary of the method: (§1)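 Rat cerebrum membranes; mu sites labelled with [³H]DAMGO and delta sites with [³H]DADLE, displaced by varying test concentrations. Nonspecific binding was defined with unlabeled levallorphan. Ki was derived from displacement data using the Cheng–Prusoff equation.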
# [4] = Selectivity ratio of Ki for kappa opioid receptor in guinea pig cerebrum membranes to Ki for delta opioid receptor in rat cerebrum membranes; assay type: cell membranes; settings: Membrane
# [5] = biological target: T2, Delta-type opioid receptor (Homo sapiens, UniProt P41143); assay: Ratio of (-)TAN-67 EC50 to compound EC50 for human recombinant delta opioid receptor expressed in human HEK293 cells; assay type: cell-based
# Summary of the method: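 [³⁵S]GTPγS binding used purchased HEK-293 membranes carrying human recombinant delta receptor. Incubation buffer was 50 mM Tris, 1 mM EDTA, 12.5 mM MgCl₂, 100 mM NaCl and 0.5% BSA. It contained GDP, 0.1 nM [³⁵S]GTPγS and graded compound concentrations. (−)-TAN-67 served as the standard delta agonist.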
# [6] = biological target: T2, Delta-type opioid receptor; assay: Ratio of SNC80 EC50 to compound EC50 for human recombinant delta opioid receptor expressed in human HEK293 cells; assay type: cell-based
# Mu-type opioid receptor [7] = biological target: Mu-type opioid receptor (Rattus norvegicus, UniProt P33535); assay: Displacement of [3H]DAMGO from mu opioid receptor in rat cerebrum membranes; assay type: cell membranes, Membrane; summary of the method: as §1
# [8] = biological target: Delta-type opioid receptor (Rattus norvegicus, UniProt P33533); assay: Displacement of [3H]DADLE from delta opioid receptor in rat cerebrum membranes; assay type: cell membranes, Membrane; summary of the method: as §1
# [9] = biological target: T1, Kappa-type opioid receptor; assay: Displacement of [3H]U-69,593 from kappa opioid receptor in guinea pig cerebrum membranes; assay type: cell membranes, Membrane
# Summary of the method: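 Kappa binding used guinea pig cerebrum membranes labelled with [³H]U-69,593 and displaced by test compound. Nonspecific binding was taken with […] unlabeled U-69,593. Ki was obtained via Cheng–Prusoff.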
# [10] = biological target: T2, Delta-type opioid receptor; assay: Agonist activity at human recombinant delta opioid receptor expressed in human HEK293 cells by [35S]GTPgammaS binding assay; assay type: functional, cell-based
# Sequence of Mu-type opioid receptor (Rattus norvegicus, UniProt P33535) (P33535 whole entry): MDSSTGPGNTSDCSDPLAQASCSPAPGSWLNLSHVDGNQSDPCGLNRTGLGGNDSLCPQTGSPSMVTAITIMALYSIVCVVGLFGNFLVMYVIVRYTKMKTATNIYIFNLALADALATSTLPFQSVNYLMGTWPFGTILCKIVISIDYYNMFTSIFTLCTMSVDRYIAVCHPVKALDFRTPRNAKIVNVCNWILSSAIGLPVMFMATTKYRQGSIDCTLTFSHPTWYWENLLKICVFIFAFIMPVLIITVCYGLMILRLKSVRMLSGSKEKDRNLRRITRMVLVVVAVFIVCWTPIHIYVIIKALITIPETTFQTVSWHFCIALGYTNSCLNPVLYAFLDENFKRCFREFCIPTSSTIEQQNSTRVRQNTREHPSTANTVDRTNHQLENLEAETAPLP
# T2 sequence (P41143 whole entry): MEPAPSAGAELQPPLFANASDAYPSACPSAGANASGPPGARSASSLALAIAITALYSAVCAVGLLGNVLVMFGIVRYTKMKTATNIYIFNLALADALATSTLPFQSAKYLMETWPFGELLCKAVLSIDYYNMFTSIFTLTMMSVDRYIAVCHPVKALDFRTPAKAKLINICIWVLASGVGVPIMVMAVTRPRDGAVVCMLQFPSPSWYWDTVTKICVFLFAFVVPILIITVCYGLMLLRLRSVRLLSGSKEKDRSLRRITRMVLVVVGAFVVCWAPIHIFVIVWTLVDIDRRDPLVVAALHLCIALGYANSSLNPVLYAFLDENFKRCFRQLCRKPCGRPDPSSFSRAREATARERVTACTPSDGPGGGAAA
# Sequence of Delta-type opioid receptor (Mus musculus, UniProt P32300) (P32300 whole entry): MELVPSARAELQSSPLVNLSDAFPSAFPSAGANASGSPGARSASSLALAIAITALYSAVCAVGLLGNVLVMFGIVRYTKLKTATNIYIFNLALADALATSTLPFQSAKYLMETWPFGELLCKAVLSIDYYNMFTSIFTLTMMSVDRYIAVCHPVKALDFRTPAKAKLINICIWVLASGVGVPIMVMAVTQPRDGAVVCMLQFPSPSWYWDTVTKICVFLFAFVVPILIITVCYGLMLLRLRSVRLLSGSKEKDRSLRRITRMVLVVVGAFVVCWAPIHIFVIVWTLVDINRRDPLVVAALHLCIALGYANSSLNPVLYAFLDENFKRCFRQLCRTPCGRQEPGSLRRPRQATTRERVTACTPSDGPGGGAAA
# T1 sequence (P41144 whole entry): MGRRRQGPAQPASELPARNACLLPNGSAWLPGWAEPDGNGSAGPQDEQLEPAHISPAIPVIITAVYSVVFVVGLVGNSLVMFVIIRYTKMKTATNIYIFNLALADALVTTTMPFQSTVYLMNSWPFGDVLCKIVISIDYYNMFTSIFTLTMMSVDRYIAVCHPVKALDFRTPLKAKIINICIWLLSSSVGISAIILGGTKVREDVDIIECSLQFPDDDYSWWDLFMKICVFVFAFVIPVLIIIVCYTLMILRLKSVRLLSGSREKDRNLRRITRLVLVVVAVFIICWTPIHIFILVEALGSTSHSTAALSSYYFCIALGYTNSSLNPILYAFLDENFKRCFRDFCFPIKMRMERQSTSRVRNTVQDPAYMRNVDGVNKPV
# Sequence of Delta-type opioid receptor (Rattus norvegicus, UniProt P33533) (P33533 whole entry): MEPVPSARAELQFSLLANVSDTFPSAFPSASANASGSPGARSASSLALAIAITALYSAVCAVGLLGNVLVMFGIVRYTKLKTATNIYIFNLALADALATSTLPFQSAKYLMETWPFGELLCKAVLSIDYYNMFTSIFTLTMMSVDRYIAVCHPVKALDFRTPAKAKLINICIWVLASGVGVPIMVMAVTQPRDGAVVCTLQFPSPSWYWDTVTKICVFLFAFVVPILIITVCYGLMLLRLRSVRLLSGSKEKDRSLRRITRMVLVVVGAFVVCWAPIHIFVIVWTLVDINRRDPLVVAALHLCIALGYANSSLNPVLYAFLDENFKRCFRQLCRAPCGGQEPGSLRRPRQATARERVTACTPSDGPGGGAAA
# Sequence of Mu-type opioid receptor (Mus musculus, UniProt P42866) (P42866 whole entry): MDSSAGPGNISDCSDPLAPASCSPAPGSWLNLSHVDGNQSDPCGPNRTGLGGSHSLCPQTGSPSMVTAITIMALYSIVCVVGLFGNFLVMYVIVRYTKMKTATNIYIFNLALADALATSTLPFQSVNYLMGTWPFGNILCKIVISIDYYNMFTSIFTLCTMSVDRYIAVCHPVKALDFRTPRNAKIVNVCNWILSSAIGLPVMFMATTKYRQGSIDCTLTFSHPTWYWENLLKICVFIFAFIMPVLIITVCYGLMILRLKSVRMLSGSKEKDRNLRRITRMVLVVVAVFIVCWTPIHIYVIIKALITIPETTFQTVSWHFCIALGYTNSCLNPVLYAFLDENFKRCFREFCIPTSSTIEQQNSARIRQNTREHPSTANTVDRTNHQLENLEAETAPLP
Compound,Ki (Mu-type opioid receptor [1]) [nM],Ki [2] [nM],Ki [3] [nM],Ratio Ki (Rattus norvegicus),Ratio Ki [4],Ratio EC50 [5],Ratio EC50 [6],Ki (Mu-type opioid receptor [7]) [nM],Ki [8] [nM],Ki [9] [nM],EC50 [10] [nM]
Oc1ccc2c(c1)[C@]13CCN(CC4CCCC4)[C@H](C2)[C@@H]1Cc1cc2ccccc2nc1C3,20.1,0.35,3.54,–,–,–,–,–,–,–,–
CC(C)CN1CC[C@]23Cc4nc5ccccc5cc4C[C@H]2[C@H]1Cc1ccc(O)cc13,–,–,–,124,23.2,10,10,–,–,–,–
Oc1ccc2c(c1)[C@]13CCN(CC4CC4)[C@H](C2)[C@@H]1Cc1cc2ccccc2nc1C3,–,–,–,4.1,1.9,10,10,–,–,–,–
Oc1ccc2c(c1)[C@]13CCN(CC4CCC4)[C@H](C2)[C@@H]1Cc1cc2ccccc2nc1C3,6.31,0.12,1.07,–,–,–,–,–,–,–,–
Oc1ccc2c(c1)[C@]13CCN(CCc4ccccc4)[C@H](C2)[C@@H]1Cc1cc2ccccc2nc1C3,12.5,4.68,17.9,–,–,–,–,–,–,–,–
CN1CC[C@]2(c3cccc(O)c3)Cc3nc4ccccc4cc3C[C@H]2C1,–,–,–,197,509,–,–,–,–,–,–
Oc1cccc2c1[C@]13CCN(CC4CC4)[C@H](C2)[C@@H]1Cc1cc2ccccc2nc1C3,–,–,–,548,64.8,–,–,148,0.27,17.5,0.19
Oc1ccc2c(c1)[C@]13CCN(Cc4ccccc4)[C@H](C2)[C@@H]1Cc1cc2ccccc2nc1C3,76.9,12.4,50,–,–,–,–,–,–,–,–
Oc1ccc2c3c1O[C@H]1c4nc5ccccc5cc4C[C@H]4[C@@H](C2)N(CC2CC2)CC[C@]314,–,–,–,30.2,34.4,–,–,13,0.43,14.8,–
CN1CC[C@]23Cc4nc5ccccc5cc4C[C@H]2[C@H]1Cc1cccc(O)c13,–,–,–,51.8,263,–,–,51.8,1,263,1.77
CC(C)CN1CC[C@]23Cc4nc5ccccc5cc4C[C@H]2[C@H]1Cc1cccc(O)c13,–,–,–,265,423,–,–,323,1.22,516,2.34
CN1CC[C@]23Cc4nc5ccccc5cc4C[C@H]2[C@H]1Cc1ccc(O)cc13,23.2,0.29,14.3,82.4,72.9,10,10,–,–,–,–
